Sampled rows, rich in hits. Any-hit rate of the full collection: about 1.8%.
M5 PAM = potentiates acetylcholine response at human M5 receptor; CHO-K1 hM5, Fluo-8 calcium, ACh EC20 PAM; 0% = ACh EC20, 100% = ACh EC100; activation, % at 3 µM; 0.3% of 360,000 active;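 active = activation above the run cutoff, the mean activation of all test compounds plus 3 SD, cut at about 18% in these data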
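Probe or stimulus: acetylcholine, EC20 level; Assay system: human M5 receptor in CHO-K1 cells; Schedule: compound preincubation 140 s before EC20 acetylcholine addition; Technique: intracellular calcium via Fluo-8 fluorescence; Dosing: single-point, 3 µM nominal; Read-out basis: percent activation from peak-over-basal fluorescence ratio, scaled EC20-to-EC100 acetylcholine; Repeats: one well per compound, no replicates.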
M4 ag = agonists of human muscarinic M4 receptor (CHRM4); P08173; CHO-K1 hM4/Gqi5, Fluo-8 calcium fluorescence; vehicle 0%, full acetylcholine response 100%; activation, % at 3 µM; 0.14% of 360,000 active; AID 624127;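 active = activation above the run mean over all test wells plus 3 SD, cut at about 32% in these data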;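 also: peak over basal fluorescence ratio per well then scaled between controls; 0% = DMSO wells and 100% = acetylcholine at EC100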
Target sequence (P08173 whole entry, looked up): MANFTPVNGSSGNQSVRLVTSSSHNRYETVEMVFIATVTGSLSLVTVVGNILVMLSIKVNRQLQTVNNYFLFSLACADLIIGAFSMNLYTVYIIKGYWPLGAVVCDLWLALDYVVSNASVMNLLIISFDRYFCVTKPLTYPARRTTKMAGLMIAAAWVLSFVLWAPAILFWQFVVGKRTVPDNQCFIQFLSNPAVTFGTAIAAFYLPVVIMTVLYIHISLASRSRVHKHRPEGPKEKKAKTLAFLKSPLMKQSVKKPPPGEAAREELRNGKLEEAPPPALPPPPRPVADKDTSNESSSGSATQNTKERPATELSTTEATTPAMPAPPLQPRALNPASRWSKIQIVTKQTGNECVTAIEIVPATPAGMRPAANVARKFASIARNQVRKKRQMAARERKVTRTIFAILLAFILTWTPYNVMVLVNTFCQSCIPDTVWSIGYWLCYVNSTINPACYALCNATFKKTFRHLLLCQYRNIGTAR
M4 PAM = positive allosteric modulators of human muscarinic M4 receptor; CHO-K1 hM4/Gqi5, Fluo-8 calcium fluorescence, ACh EC20; 0% = ACh EC20, 100% = maximal ACh; activation, % at 3 µM; 0.4% of 360,000 active; AID 624126;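 active = activation above its plate's cutoff, the mean activation of sample wells plus 3 SD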
M4 antag = blocks acetylcholine activation of human M4 receptor; P08173; CHO-hM4 cells, ACh EC80, Fluo-8 calcium fluorescence; inhibition, % at 3 µM; 0.73% of 360,000 active;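 active = inhibition above its plate's cutoff, the mean inhibition of sample wells plus 3 SD, cut at about 27% in these data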;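 also: 0% = acetylcholine EC80 with DMSO and 100% = DMSO without agonist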
CHRM5 antagonist = CHRM5 antagonism in calcium assay. P08912. CHO-hM5 cells, Fluo-8 calcium fluorescence, ACh EC80. AID 624040. 0.59% of 360,000 active. inhibition, % at 3 µM;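 active = inhibition above a per-plate cutoff, the mean of that plate's test compounds plus 3 SD, cut at about 27% in these data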;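 also: 0% = acetylcholine EC80 with DMSO and 100% = DMSO without agonist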
M5 ag = CHRM5 agonism in calcium assay; activation, % at 3 µM; AID 624037; CHO-K1 hM5 cells, Fluo-8 calcium fluorescence; 0% DMSO wells, 100% maximal acetylcholine response; 0.19% of 360,000 active;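 active = activation above the run's mean over test compounds plus 3 SD, cut at about 23% in these data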;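 also: signal is peak over basal fluorescence ratio across the kinetic read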
The depositor's hits bear a star.

SMILES	M5 PAM	M4 ag	M4 PAM	M4 antag	CHRM5 antagonist	M5 ag
C=CC[C@H](CC(=O)N(CCO)Cc1ccccc1)C(=O)N[C@H](COC(=O)[C@@H](CC=C)CC(=O)OC(C)(C)C)Cc1c[nH]c2ccccc12	-21	14	-4	27*	14	4
Clc1ccc2nnc(Cl)n2n1	4	2	19*	-15	0	-2
CCOC(=O)c1ccc(NC(=S)NCCc2ccccc2F)cc1	-34	27	-25	29*	30*	3
N#CCCN(Cc1cccs1)C(=O)c1ccc(Cl)cc1	0	1	0	-6	15	-5
NC(=O)c1ccc[n+]([C@H]2O[C@@H](COP(=O)([O-])OP(=O)(O)OC[C@H]3O[C@@H](n4cnc5c(N)ncnc54)[C@H](O)[C@@H]3O)[C@H](O)[C@@H]2O)c1	-7	80*	-2	0	0	25*
O=C(Nc1nnc(-c2cccs2)o1)c1cccc(C(F)(F)F)c1	-16	65*	-3	-4	4	15
CN1CCC(OC(=O)c2ccccc2)CC1	-12	0	-1	-6	10	-9
CCCCNC(=O)c1nc(C2CCN(S(=O)(=O)c3ccc(F)c(F)c3)CC2)oc1-c1ccccc1	2	2	10	-1	-6	2
COc1ccc2nc(SCC(=O)Nc3ccc(S(=O)(=O)Nc4nccc(C)n4)cc3)[nH]c2c1	2	1	23	35*	14	4
Cc1c(C(=O)N(Cc2nccn2C)C(C)C)oc2c(F)cccc12	-1	1	4	-16	10	-4
Cc1ccc(Oc2ccc(OCC(=O)Nc3ccncc3)cc2)cc1	-12	12	-13	18	34*	6
O=C(CCS(=O)(=O)c1ccc(Br)cc1)N1CCCCCC1	3	2	6	3	-7	-1
CC(C)Oc1ccc(S(=O)(=O)N2CCCCC2)cc1NC(=O)CN1CCCC1c1cccs1 (stereo not given)	-3	1	0	0	2	0
CCCCNC(=O)CN(C1CCCCC1)S(C)(=O)=O	6	0	0	12	-5	1
CCN(CC)CCCNc1nc2cc(OC)c(OC)cc2c2nc(-c3ccccc3)nn12	3	2	17*	-4	0	-1
c1ccc(CN2OCC3Cn4c(nc5ccccc54)C32)cc1 (stereo not given)	7	1	7	-16	-3	-1
COc1ccc2nc(NC(=O)Nc3ccccc3)sc2c1	-13	18	-18	43*	5	7
Cc1ccccc1-c1noc(N)c1C#N	25*	1	43*	-9	-8	-2
CSC(=S)N/N=C/c1ccc(N(C)C)cc1	-1	0	0	-2	10	-1
O=[N+]([O-])c1ccc2c(c1)C(N1CCN(CCO)CC1)Cc1ccc(F)cc1S2 (stereo not given)	-8	14	-12	17	1	-3
Nc1nc(-c2ccccn2)nc(N)c1Cc1ccc(Cl)cc1Cl	18	30	-12	81*	2	16
O=C(C[C@H]1C/C=C\C[C@H](NC(=O)OCC2c3ccccc3-c3ccccc32)C(=O)O[C@H](c2ccccc2)CNC1=O)N[C@H](CO)Cc1ccccc1	4	-1	11	-1	3	4
CCN(CC)C(=O)c1[nH]cnc1C(=O)NCC(=O)OCc1ccccc1	-29	24	-12	24	27*	3
Nc1c(C(=O)N2CCCCC2)sc2nc3c(cc12)CCCC3	0	0	-3	-2	-3	-2
Cc1cc(-n2cccn2)ccc1CN1CCN(C2CCCC2)C(CCO)C1 (stereo not given)	-34	2	-21	99*	54*	-16
SMILES	M5 PAM	M4 ag	M4 PAM	M4 antag	CHRM5 antagonist	M5 ag
CC1CC(OC(=O)C(O)c2ccccc2)CC(C)(C)N1C (stereo not given)	-19	0	-16	41*	88*	-2
O=c1[nH]ncc(N/N=C\c2cccs2)c1Cl	3	1	-3	4	1	-2
Cc1ccccc1C(=O)OC1CCN(C)CC1	-20	0	-8	9	12	-9
CC1(C)CC(=O)C=C(Nc2ccc(Br)cc2F)C1	0	2	-3	-13	-11	-2
O=C(CN1C(=O)NC2(CCCC2)C1=O)NNC(=O)c1ccc(Br)cc1	0	1	25*	-16	0	4
COC(=O)CCc1c(C)[nH]c(=S)[nH]c1=O	11	1	8	-3	-14	0
CN1CCN(C2Cc3ccccc3Sc3ccc(Cl)cc32)CC1 (stereo not given)	-18	6	-19	52*	54*	0
Cc1ccc(CN2C(=O)CCC2C(=O)NC2CC2)cc1 (stereo not given)	13	0	26*	-8	-4	1
COc1cc(C=O)ccc1OC(=O)c1ccc(C(C)C)cc1	5	0	4	0	0	1
Cc1ccc(S(=O)(=O)N2C[C@H]3[C@H]4C(=O)N(C)C(=O)[C@H]4CC(=O)[C@H]3[C@@H]2c2ccccc2F)cc1	2	1	4	-13	-6	2
OCCN1CCN(C2Cc3cc(Cl)ccc3Sc3ccc(Cl)cc32)CC1 (stereo not given) (tested in a mixture with another compound)	-11	13	-17	21	8	-9
COc1ccccc1CN(C)C[C@H]1OCc2cnnn2CCCC(=O)N([C@@H](C)CO)C[C@@H]1C	3	1	-1	4	-4	1
CCN(CC)CCC(C)OC(c1ccccc1)c1ccccc1 (stereo not given)	-33	2	-22	6	38*	-13
CC(OC(=O)c1cccc(O)c1)C(=O)N(C)Cc1ccccc1 (stereo not given)	-6	1	2	5	7	0
CC(C)C(=O)NC(=S)Nc1c(Cl)ccc2nsnc12	4	1	14	-15	4	1
NC(=O)N/N=C/c1c(F)c(F)c(F)c(F)c1F	2	1	3	-7	4	-1
Cc1cc(C)c(CSc2ncc(-c3ccc([N+](=O)[O-])cc3)[nH]2)c(C)c1	-14	4	-13	36*	19	-3
O=C(NNC(=O)c1ncc(Cl)c(Cl)c1Cl)c1ccc(F)cc1	0	4	-1	0	7	-1
CCCC1=NN2C(=N)/C(=C\c3cc(C)n(Cc4ccccc4)c3C)C(=O)N=C2S1	-30	42*	-16	1	12	36*
CCc1nc2ccccc2c(C(=O)OCC(=O)Nc2cccc(S(=O)(=O)N3CCOCC3)c2)c1C	-18	11	-19	30*	11	4

Source: PubChem BioAssay
